# Screening data from PubChem BioAssay.
# XBP1 UPR activ: activators of adaptive arm of unfolded protein response (XBP1). AID 463104. CHO-XBP1 luciferase reporter, IRE1-XBP1 UPR activation, luminescence; percent of tunicamycin response, DMSO as zero. activation, % at 20 µM. 330,000 compounds, 0.33% hits;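 active = versus positive control, 20 µM dose yields 30% or more activation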;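 also: 100% = tunicamycin at 10 µg/mL and 0% = DMSO only wells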
#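 Material: CHO cell line with stable XBP1 luciferase reporter; schedule: 16-18 h cell attachment at 37 °C, then 6 h compound exposure; signal: glow luminescence from Steady-Glo reagent; medium: serum-containing F12 medium, 10% FBS; benchmarks: tunicamycin 10 µg/mL and vehicle-only wells; read-out: percent activation relative to tunicamycin reference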
# TMEM16A act: activates or potentiates the mouse TMEM16A chloride channel; HEK293 TMEM16A/YFP-H148Q/I152L, iodide quench fluorescence; stronger effect = lower value; Q8BHY3; AID 623877; B-score at 10 µM; 340,000 compounds, 0.3% hits;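 active = fluorescence-ratio B-score plate-corrected deviation score at least 3 library SD below zero, with starting fluorescence score within 5 deviations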;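 also: channel opened by trigger with iodide after compound preincubation; score built on the fluorescence ratio of max minus min over baseline; more negative score means more quench and so TMEM16A activation or potentiation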
# CHOP inh: inhibitors of CHOP induction in ER stress response. CHO-K1 CHOP-promoter luciferase, tunicamycin-induced, 15-18 h. inhibition, % at 10 µM. 220,000 compounds, 3.8% hits. AID 2732;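 active = compounds that reduced the stress-induced luciferase reporter signal by more than about 70% of percent inhibition, limit read from the data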;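 also: 0% = tunicamycin plus vehicle and 100% = wells without tunicamycin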
# TMEM16A inh: inhibitors of mouse TMEM16A calcium-activated chloride channel. normalized B-score (activity score, 25-100; higher = stronger inhibition) at 10 µM. HEK293 TMEM16A/YFP iodide influx fluorescence, ionomycin. Q8BHY3. 310,000 compounds, 1.2% hits. AID 588511;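 active = ratio plate-corrected score three or more library SD toward inhibition, starting fluorescence score within five deviations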;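 also: score derived from kinetic fluorescence span divided by baseline fluorescence per well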
# Lipid droplet: modulators of hepatic lipid droplet formation; AML12 mouse hepatocytes, oleate lipid droplets, BODIPY imaging; inhibition, % at 6.5 µM; 240,000 compounds, 0.4% hits;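 active = lipid droplet intensity inhibited by at least 50%, with more than 500 cells counted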
#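 System: AML12 hepatocytes (mouse). Probe or stimulus: oleic acid at 100 µM to induce lipid droplet formation. Times: overnight treatment with compound plus oleate. Detection: Image-based BODIPY and DAPI two-channel analysis. Evaluation: percent inhibition of filter-corrected integrated lipid droplet intensity per well.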
# CHOP UPR activ: apoptotic UPR (CHOP) activation | CHO-CHOP luciferase reporter, luminescence; percent of tunicamycin response over DMSO baseline | activation, % at 10 µM | 330,000 compounds, 0.34% hits | AID 449763;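 active = at 10 µM dose, activation of 40% or more, normalized to positive control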;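 also: 100% = tunicamycin at 10 µg/mL and 0% = DMSO alone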
#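 Dosing – one dose, 10 µM in 0.5% DMSO · System – CHO-CHOP cells, stable luciferase reporter of PERK-eIF2a-CHOP signalling · Input – 500 cells/well · Control set – tunicamycin 10 µg/mL final as positive, DMSO-only wells as negative · Timing – 6 h compound treatment, 37 °C · Measure – % activation vs tunicamycin · Technique – luminescence read with Steady-Glo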
# TMEM16A reconf: reconfirmed blocker of mouse TMEM16A calcium-activated chloride channel; HEK293 TMEM16A/YFP-H148Q, iodide quench fluorescence; ionomycin added to raise cell calcium; 2,300 compounds, 39% hits; shares compounds with TMEM16A inh; inhibition, % at 10 µM; AID 652189;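 active = mean duplicate percent inhibition, scaled so buffer wells are 0 and the reference blocker 100, over three buffer SD above buffer mean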
# HEK293 Ca mobil: calcium mobilization counter-screen hit for TMEM16A inhibitor series | calcium response (% of ionomycin), % at 10 µM | shares compounds with TMEM16A inh | 2,300 compounds, 2% hits | TMEM16A/YFP HEK293, Fluo4 calcium mobilization;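 active = duplicate-averaged calcium signal over 20% of the ionomycin maximum, relative to buffer baseline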;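 also: each well's signal is peak minus trough fluorescence divided by its pre-addition baseline; 0% = buffer wells and 100% = ionomycin wells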
# Parental YFP cnt: counter-screen for TMEM16A inhibitors: effect in parental YFP-HEK293 cells; shares compounds with TMEM16A inh; iodide YFP quench, ionomycin; YFP ratio F(max-min)/F0 at 10 µM; 2,300 tested, under 10 active; AID 652233;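 active = yellow fluorescent protein signal ratio exceeding the buffer control mean by over 5 SD of those controls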;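 also: ratio is mean of duplicate wells from kinetic YFP trace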
# ClC-1 rat inh: rat ClC-1 inhibition, TMEM16A specificity screen; shares compounds with TMEM16A inh; CHO ClC-1-YFP, iodide influx fluorescence quench; iodide control reads 0, buffer control 100; ratio percent, % at 10 µM; 2,300 tested, under 10 active; AID 652236;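 active = duplicate-mean ratio percent above the mean of iodide-only control wells, which defines zero, plus 5 of their SD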;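 also: higher percent means stronger block of ClC-1 iodide influx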
# Target sequence (P35524 whole entry, looked up): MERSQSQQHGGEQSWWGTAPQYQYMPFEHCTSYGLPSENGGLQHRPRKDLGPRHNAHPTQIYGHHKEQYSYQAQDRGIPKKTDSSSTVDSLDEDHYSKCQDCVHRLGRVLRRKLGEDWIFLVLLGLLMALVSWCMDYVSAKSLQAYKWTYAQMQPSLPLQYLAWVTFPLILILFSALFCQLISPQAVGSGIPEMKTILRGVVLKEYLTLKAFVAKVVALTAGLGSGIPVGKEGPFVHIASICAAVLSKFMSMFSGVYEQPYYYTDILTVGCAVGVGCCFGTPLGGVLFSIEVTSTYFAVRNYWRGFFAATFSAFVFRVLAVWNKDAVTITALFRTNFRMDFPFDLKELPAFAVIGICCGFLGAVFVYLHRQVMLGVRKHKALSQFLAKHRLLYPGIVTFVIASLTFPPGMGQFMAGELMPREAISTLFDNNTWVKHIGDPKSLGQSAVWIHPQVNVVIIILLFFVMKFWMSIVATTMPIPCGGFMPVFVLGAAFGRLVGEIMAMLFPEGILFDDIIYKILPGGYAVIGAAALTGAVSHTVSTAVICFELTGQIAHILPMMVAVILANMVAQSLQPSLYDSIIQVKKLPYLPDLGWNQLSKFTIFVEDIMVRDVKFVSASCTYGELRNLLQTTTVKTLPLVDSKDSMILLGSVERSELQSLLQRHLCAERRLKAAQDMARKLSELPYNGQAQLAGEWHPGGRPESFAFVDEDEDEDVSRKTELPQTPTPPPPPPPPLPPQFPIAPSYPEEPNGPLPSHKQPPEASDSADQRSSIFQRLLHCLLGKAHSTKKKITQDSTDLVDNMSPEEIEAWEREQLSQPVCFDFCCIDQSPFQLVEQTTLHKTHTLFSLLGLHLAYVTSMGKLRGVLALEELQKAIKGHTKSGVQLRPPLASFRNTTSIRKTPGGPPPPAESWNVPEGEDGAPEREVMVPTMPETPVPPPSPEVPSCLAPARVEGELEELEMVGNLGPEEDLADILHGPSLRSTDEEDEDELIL
# The depositor's hits bear a star; i = inactive; . = no result given. Only some compounds are listed: those with a hit (about 4.2% of all), similar ones and a draw of the others.
SMILES,XBP1 UPR activ,TMEM16A act,CHOP inh,TMEM16A inh,Lipid droplet,CHOP UPR activ,TMEM16A reconf,HEK293 Ca mobil,Parental YFP cnt,ClC-1 rat inh
CC(C)(C)C(=O)/C=c1\[nH]c(=O)/c(=C\c2ccccc2F)s1,1.0,i,60.2,i,0.7,3.1,.,.,.,.
O=C(Nc1ccc(F)cc1)c1ccccc1NS(=O)(=O)N1CCCC1,-4.5,i,37.6,25*,-6.4,-0.1,27.5%*,i,-1.19,-6.0
CN(C(=O)Nc1ccccc1)C1CCCc2ccccc21 (stereo not given),-0.5,i,.,i,4.3,1.1,.,.,.,.
COc1ccc(S(=O)(=O)N2CCN(C(=O)CCNC(=O)c3ccccc3Cl)CC2)cc1,-0.2,i,.,.,.,4.0,.,.,.,.
Cn1cc(C(=O)NS(=O)(=O)Nc2ccc(Br)cc2)c2ccccc21,2.1,i,.,i,8.0,-1.3,.,.,.,.
O=C(/C=C/c1ccccc1[N+](=O)[O-])NCc1cccnc1,-2.0,i,17.6,i,21.0,0.7,.,.,.,.
Cc1ccc(C)c(NC(=O)CSc2sc3c(O)cc(=O)[nH]c3c2C#N)c1,4.4,i,.,i,3.4,2.6,i,i,-1.03,-15.5
Cc1ccc(NC(=O)c2nc(S(=O)(=O)Cc3ccccc3)ncc2Cl)cc1,-10.7,i,.,i,-11.0,0.9,.,.,.,.
O=C(O)CCCN1C(=O)/C(=C\c2ccc(-c3nc4ccccc4s3)o2)SC1=S,4.7,i,1.5,25*,-13.6,4.3,24.0%*,i,-1.07,-9.5
Fc1ccc(NC(=S)Nc2cccnc2)cc1Cl,-3.8,i,18.2,25*,-5.9,-0.3,i,i,-0.812,-10.5
CCC(C(=O)NCc1ccco1)N(C(=O)CNS(=O)(=O)c1ccccc1)c1ccc(OC)cc1 (stereo not given),-1.1,i,16.7,25*,-1.1,0.8,i,i,-0.907,0.0
COc1cc2ccccc2cc1C(=O)Nc1ccccc1Cl,9.9,i,.,100*,-4.1,4.5,70.0%*,i,-0.771,-16.0
CC1=C[C@@H](C)[C@@H](c2ccc(C(F)(F)F)cc2)OC1=O,1.9,i,.,i,7.2,2.3,.,.,.,.
COc1ccccc1C(CC(=O)c1ccccc1)CC(=O)c1ccccc1,0.5,i,20.7,100*,-12.2,-0.3,i,i,-0.96,-14.0
N#CC(c1ccccc1)c1ccc2c(C(F)(F)F)cc(C(F)(F)F)nc2n1 (stereo not given),0.1,i,70.0,100*,5.6,1.4,42.5%*,i,-0.845,15.5
CCOC(=O)CCSc1nc(C(C)(C)C)cc(C(F)(F)F)c1C#N,1.4,i,-7.9,100*,-5.0,0.2,i,i,-1.19,-5.5
NC(=O)CSc1nnc(Cn2c(=O)sc3ccccc32)n1-c1cccc(Cl)c1,-2.1,i,12.6,25*,.,0.5,i,i,-1.26,-5.5
COc1ccc(OC)c(C2=Nn3c(nnc3-c3ccco3)SC2)c1,8.1,i,26.0,i,.,3.4,.,.,.,.
CC(OC(=O)c1ccccc1Nc1ccc(SC(F)F)cc1)C(N)=O (stereo not given),0.0,i,59.0,25*,39.1,1.7,i,i,-0.897,-9.5
COc1cc(/C(C)=N/N2CCN(c3ccccc3OC)CC2)ccc1O,-0.4,i,.,i,-41.2,3.0,.,.,.,.
Cc1cc(F)ccc1S(=O)(=O)Nc1ncnc2sc3c(c12)CCC3,1.0,i,-0.9,i,-1.8,-0.1,.,.,.,.
N#CC1=C(N)Oc2cc(O)c(C=Nc3ccccc3)cc2C1c1ccccc1 (stereo not given),-1.8,i,60.4,i,-1.9,-1.6,i,i,-0.958,46.5
Cc1cccc(NC(=O)CCCCCN2C(=O)[C@@H]3Cc4ccccc4CN3C2=O)c1,-4.6,i,.,i,0.7,-0.2,.,.,.,.
COC(=O)c1sc(NC(=O)CSc2nnnn2-c2cccc(OC)c2)nc1C,-1.9,i,55.5,i,-11.8,-2.4,.,.,.,.
O=C(COc1ccc2ccccc2c1)Nc1ccc(Br)cc1C(=O)O,.,i,.,100*,-3.4,.,42.5%*,i,-0.684,3.0
SMILES,XBP1 UPR activ,TMEM16A act,CHOP inh,TMEM16A inh,Lipid droplet,CHOP UPR activ,TMEM16A reconf,HEK293 Ca mobil,Parental YFP cnt,ClC-1 rat inh
CCCCOc1nc2ccccc2nc1NS(=O)(=O)c1ccc(F)cc1,-1.8,i,.,25*,-22.8,2.2,i,i,-0.987,-11.0
Nc1cc(S(=O)(=O)N2CCCCC2)ccc1Oc1ccc(Cl)cc1,-0.4,i,48.7,100*,-9.5,1.9,i,i,-1.1,-13.5
COc1cc2c(cc1NC(=S)NC(=O)/C=C/c1ccc(OC)c(OC)c1)oc1ccccc12,.,i,-34.8,.,-22.9,.,.,.,.,.
Cc1ccsc1CN(C)C(=O)CN1C(=O)NC2(CCCc3ccccc32)C1=O (stereo not given),-4.0,i,.,.,.,0.7,.,.,.,.
CCNC(=O)c1ccccc1NC(=O)C1CC(=O)N(C(C)C)C1 (stereo not given),-1.9,i,.,i,-6.0,-1.4,.,.,.,.
O=C(CCc1ccc(S(=O)(=O)N2CCOCC2)cc1)Oc1ccccc1,-1.4,i,13.0,25*,.,-0.1,i,i,-1.23,-1.0
O=C(Nc1ccc(Cl)cc1)NC1CCCCC1Cc1ccco1 (stereo not given),-0.8,i,44.7,100*,.,0.7,42.5%*,i,-1.3,-12.0
COc1ccccc1C1CCN(c2ccc(CO)cc2[N+](=O)[O-])CC1,-0.1,i,-12.9,25*,1.2,5.0,i,i,-1.08,-16.5
O=C(Cc1ccc(Cl)cc1)Nc1ccncc1,-1.1,i,52.9,25*,-2.7,0.8,i,i,-0.841,-14.5
CSCCC(NC(=O)COc1ccccc1)C(=O)N1CCCCCC1 (stereo not given),0.9,i,.,.,.,0.4,.,.,.,.
CCOC(=O)c1ccc(Oc2cn[nH]c2-c2ccc(OCC(=O)NN)cc2O)cc1,0.9,i,.,i,.,0.5,.,.,.,.
